Assay results from different studies.
Compare with care: the assays were run in different laboratories.
Target: Activin receptor type-1 (ACVR1, Homo sapiens, UniProt Q04771)
One construct used (Q04771 1-509): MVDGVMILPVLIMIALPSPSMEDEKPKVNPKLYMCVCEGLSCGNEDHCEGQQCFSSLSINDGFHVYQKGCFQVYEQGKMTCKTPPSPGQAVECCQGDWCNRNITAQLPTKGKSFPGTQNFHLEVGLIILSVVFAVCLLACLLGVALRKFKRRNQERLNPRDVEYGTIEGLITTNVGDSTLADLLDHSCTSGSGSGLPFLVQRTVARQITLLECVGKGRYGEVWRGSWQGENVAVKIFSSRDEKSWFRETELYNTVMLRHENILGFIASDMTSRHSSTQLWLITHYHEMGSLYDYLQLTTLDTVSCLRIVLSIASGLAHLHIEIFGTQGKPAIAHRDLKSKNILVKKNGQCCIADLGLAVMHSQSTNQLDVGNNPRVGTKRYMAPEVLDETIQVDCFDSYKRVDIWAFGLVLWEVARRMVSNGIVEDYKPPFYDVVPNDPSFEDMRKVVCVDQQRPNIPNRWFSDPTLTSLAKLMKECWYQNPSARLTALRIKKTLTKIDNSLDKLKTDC

SMILES | test | setting | quantity | value
Cn1c2c(c3ccc(Cl)c(Cl)c31)C(C#N)C1(CCOCC1)NC2=O (stereo not drawn) | thermal stability, DSF | 10 µM | ΔTm | 0.1 °C
Cc1cc(NC(=O)c2cccc3cc(-c4cccc5[nH]nc(N)c45)ccc23)ccc1F | enzyme activity, inhibitor | 0.1 µM | activity vs control | 105%
CCC1(CC)NC(=O)c2c(c3ccc(Cl)c(Cl)c3n2C)C1C#N (stereo not drawn) | thermal stability, DSF | 10 µM | ΔTm | 0.2 °C
COc1cc(-c2cn(C3CCc4ccccc4N(CC(F)(F)F)C3=O)nn2)ccc1-n1ccc(C)n1 (stereo not drawn) | cell-free assay, competition with immobilised ligand | 1 µM | remaining binding | 100%
COc1cc2c(N3CCN(C(=O)Nc4ccc(OC(C)C)cc4)CC3)ncnc2cc1OCCCN1CCCCC1 | cell-free assay | 0.5 µM | remaining signal | 145%
CN([C@@H]1CCc2c(CC(=O)O)c3ccccc3n2C1)S(=O)(=O)c1ccc(F)cc1 | cell-free assay, competition with immobilised ligand | 1 µM | remaining binding | 100%
Cn1c2c(c3ccc(Cl)c(Cl)c31)C(C#N)C1(CCCC1)NC2=O (stereo not drawn) | thermal stability, DSF | 10 µM | ΔTm | -0.2 °C
Cc1cnc(NC2CCOCC2)nc1-n1cnc(C(=O)NC(CN)c2cc(F)cc(Cl)c2)c1 (stereo not drawn) | enzyme activity, inhibitor, radiometric | 1 µM | remaining activity | 96%
Cn1c2c(Cl)c(Cl)ccc2c2cn[nH]c(=O)c21 | thermal stability, DSF | 10 µM | ΔTm | 3.3 °C
O=C1NC(=O)c2cc(Nc3ccc(F)cc3)c(Nc3ccc(F)cc3)cc21 | cell-free assay | 0.5 µM | remaining signal | 92.3%
O=C(Nc1cnn(-c2csc(C(=O)NC3COC3)c2)c1)Nc1c(F)cccc1Cl | enzyme activity, inhibitor | 5 µM | remaining activity | 95.7%
CC(C)(C)c1nc(-c2cccc(NS(=O)(=O)c3c(F)cccc3F)c2F)c(-c2ccnc(N)n2)s1 | enzyme activity, inhibitor, radiometric | 1 µM | remaining activity | 47%
Cn1c2c(c3ccc(Cl)c(Cl)c31)C(C#N)C1(CCNCC1)NC2=O (racemic) | thermal stability, DSF | 10 µM | ΔTm | -0.1 °C
COc1cccc(CNC(=O)c2nc3scc(COCc4ccc(C(=O)O)cc4)c3c(=O)[nH]2)c1 | cell-free assay, competition with immobilised ligand | 1 µM | remaining binding | 94.3%
COc1cc(Cl)c(C(=O)N[C@@H](CN[C@H]2CC[C@@H](N)CC2)Cc2ccc(C#N)cc2)cc1-c1ccc(CN[C@H](C)c2ccc(C)cc2)o1 | enzyme activity, inhibitor | 1 µM | remaining activity | 89%
Nc1cnc(N2CCc3cc(S(=O)(=O)Nc4c(F)cc(Cl)cc4F)cc(N4CCCC4=O)c32)nc1 | cell-free assay, competition with immobilised ligand | 1 µM | remaining binding | 100%
Clc1ccc(Nc2nnc(Cc3ccncc3)c3ccccc23)cc1 | cell-free assay | 0.5 µM | remaining signal | 96.1%
CN1CCN(c2cnc3c(C4CCN(C(=O)c5ccc(OC(F)(F)F)cc5N)CC4)ncnc3c2)CC1 | cell-free assay, competition with immobilised ligand | 1 µM | remaining binding | 100%
Cc1ccc(NC(=O)c2ccc(C)c(C(F)(F)F)c2)cc1C#Cc1nn(C2CCC(O)CC2)c2ncnc(N)c12 (stereo not drawn) | cell-free assay | 10 µM | remaining signal | 77%
Nc1ncnc2occ(-c3ccc(NC(=O)Nc4cc(C(F)(F)F)ccc4F)cc3)c12 | cell-free assay | 20 µM | remaining signal | 72%
Cc1c(NC(=O)c2cc(C(N)=O)nc3cc(F)ccc23)c(C(F)(F)F)nn1Cc1ccc(C#N)cc1 | cell-free assay, competition with immobilised ligand | 1 µM | remaining binding | 87%
